Tested on: MS2 coat protein
Assay: apparent Kd, MS2 coat protein; higher = weaker binding; RNA-MaP array; FMN 200 µM where present
Summary of the method: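 Each design was made on Illumina sequencing-chip clusters by stalled E. coli RNA polymerase and titrated with SNAP-549-labelled MS2 coat protein from 0.7 or 1.5 nM, doubling to 3 µM, in the absence and then the presence of constant ligand. The buffer was 100 mM Tris-HCl pH 7.5, 80 mM KCl, 4 mM MgCl2, BSA, DTT, yeast tRNA and Tween-20. The apparent Kd is the median of filtered per-cluster fits of binding curves, with green signal normalised to red-channel RNA signal and control-cluster median Fmax.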

[1] = designed as: OFF switch for flavin mononucleotide, no ligand
[2] = ligand present: flavin mononucleotide, designed as: OFF switch for flavin mononucleotide
[3] = designed as: ON switch for flavin mononucleotide, no ligand
[4] = ligand present: flavin mononucleotide, designed as: ON switch for flavin mononucleotide

Sequence	apparent Kd [1] [nM]	apparent Kd [2] [nM]	apparent Kd [3] [nM]	apparent Kd [4] [nM]
ACAAGACAUGAGGAUCACCCAUGUGAGGAUAUGCUCGGAUGACAUGACGUUAGCUAACGCAGAAGGCACAAUAA	55.8	56		
UCUUAUUGCAAGGAUAUGCUUUUUAUUUCUUUUGCAGAAGGUGCAACAUGAGGAUCACCCAUGUUUCCGGGCAU	16	28		
GGAGACCUCACAGGAUAUGCUGGACUUUGUCCAGCAGAAGGGUGAAAACAUGAGGAUCACCCAUGUAUGGUCUCCAAAUUUAAA			200	13.2
UUAUGUUUUGUAGGAUAUCAUUAGAUUUGUAUUUUAAUUGUAAUUUAGAUAUGAGAAGGACAUUUACAUGAGGAUCACCCAUGU	14.7	10.7		
CGCGGACAAGAGAAGGCCAGACCUCGGAACCUGAGGCACCGCUAGGCAUGGAGGAUAUCUUGACAUGAGGAUCACCCAUGUACU			665	33.7
CUAUUCCGAGGAUAUACAUGAGGAUCACCCAUGUCGGGCCUCCGCGUUUAGCGCCUCAGUAGAAGGCGGGUUUC	19.1	25.4		
ACAUGAGGAUCACCCAUGUGAAAGAAAUGGCUGACUUUGAGCUAGGAUAUUUGUGCAUAUCAAACGAAGAAGGAGCAUUACUGG	22.2	21		
GGAGCGGAAGGAUAUGCUGCGGGAUUGAAUGGAAAGAAAAUACAUGAGGAUCACCCAUGUAGAAGGUCCGUGAA	18.2	54.2		
AAAAGGUGAGGAUAUUCGGCGCCGGGAAGGUUGGUGCGGAUGAAGAAGGCACAUGAGGAUCACCCAUGUAAUAA	63	49.1		
UGUAUGUGGGCAGGAUAUACAUGAAUAUAUAUGAUGUAGUAUGAUGUAACAUGAGGAUCACCCAUGUAGAAGGGCCGGUGUAUG	165	214		
GCUAGUGCAGGAUAUGCGUGGGAUGUUAUCCAUUUUCAUCUACAUGAGGAUCACCCAUGUAGAAGGGCACCCUU	29.3	110		
ACAUGUAAUGCAGGAUAUUUUACACAUGAGGAUCACCCAUGUGACCAGAGGAAUUGCUAUGAGUAAAAGAAGGGUAUGUACAUG	72.3	86.4		
GGAAACUACGAGAAGGACAUGUGGUCCUUCAGUUACAUGAGGAUCACCCAUGUAGGAUAUCGUAGUUUCAGGAUCGUGAGAUCA	33.2	10.7		
GUCGGAAACGACAAUGAUAGGACUGAGGAUAUACAUAAGUUUGUCCAUACAUGAGGAUCACCCAUGUAGAAGGCAGUCCUAUCU	6.33	15.9		
CAUGUCUGAGGAUAUCGUUUUUUGUACAUGAGGAUCACCCAUGUCCUAUUUUUUUUAUUUCGAGAAGGCAGUGUAU	47.7	37.7		
AAAUGAUAGUCAGGAUAUAAGUUGGAGCCUCGGUCGCACAUGAGGAUCACCCAUGUGUCUUGGAUUUAGAAGGGACAGAUGGGC			682	648
UGGUGACGUGUAGGAUAUGGAGGUGGGUUUUGGCCAGAAGGACAUGAGGAUCACCCAUGUGGUAGAGGGUUGGCGGUGGCCCGU	17.7	15.2		
GGCAUGUGAGGAUAUCUGAUGUCUAACUUCGGUUAGACAUCAGAGAAGGCACAUGAGGAUCACCCAUGUCUGCC	68.4	79.8		
AAUUUACAUGAGGAUCACCCAUGUGAGGAUAUAUAUAUAUGCUUGUUAUUGCGUGUGUGUAGAAGGCGCGUGAU	21.1	21		
AACAGUACAGGAUAUACAUGAGGAUCACCCAUGUGAGAAUUAUGUGGCGUACCACAAAGUAGAAGGGUACUGGA	81.7	308		
AAGAUGUCUUGAGGAUAUCCAAAGGAAACCGCAGGAGAAGGCAGGACAUGAGGAUCACCCAUGUUGGGUUUAAUGCGAACAUAA	102	342		
GGCCGUAAUAAGGAUAUCACUAGCUUCGGCUAGUGAGAAGGUAUUACAUGAGGAUCACCCAUGUGGUCAGGCCA	279	730		
GGCUCAUUUACAUUAAUGUGCAGACAGGAUAUCCACGGCGGUUCCUACAUGAGGAUCACCCAUGUGGAGAAGGGUCGCUAAUGG	19.6	28		
GGGUACAUGGGAGGAUAUCCUCAUGAGACAUGAGGAUCACCCAUGUAUUAUAAGCCGAAAGGCAAGGAGAAGGCCCAUGUACCG			30.2	17
CAGUACUGAGGAUAUACAUGAGGAUCACCCAUGUGUUCCAGCUAGGAAACUAGCAAAAGUAGAAGGUAGUACUG	13.7	56.5		
AUUACAUGAGGAUCACCCAUGUACAGCACGUUUCAAAACAGUGAGGAUAUACGAAAUGUAGGAACGUAGAAGGCACUGGGUGCA			98.3	34.2
UGGAUCAAUACAGGAUAUGGUGACGCACAUGAGGAUCACCCAUGUCCGCAGCGUGCUAAGCACGCCCAGAAGGGUAUUGAUUCG			722	69.4
ACGCCAAUCGAGAAGGGCCCAUGUGCUACGUCGGCAGGAUAUCGACAUGAGGAUCACCCAUGUUGGCGAUCCUUUUUGGCUAAC	147	212		

Sequence	apparent Kd [1] [nM]	apparent Kd [2] [nM]	apparent Kd [3] [nM]	apparent Kd [4] [nM]
CAAAUCUGAGGAUAUCGAUAUUUGUACAUGAGGAUCACCCAUGUCCUAUUUAUUAUAUUUCGAGAAGGCAGUGUAU	19.5	17.2		
GGCUCGAGGGUCUCCGCGUUCACAUGAGGAUCACCCAUGUAACAGGAUAUCGGGCCAAAGGGCAGCGAGAAGGGUUACUUGGGC	6.43	14.6		
GAGUGACAUGAGGAUCACCCAUGUGAGGAUAUCGGACGGACCAAAUUAACAACAACCGCGAGAAGGCACAUCGG	146	135		
ACAUGAGGAUCACCCAUGUAUUACAUGGUUAAGUUUAUUAACAGAAGGCGAAAUUACCACUUUUUCGAGGAUAUGUAUUCUAUA	38.2	52.7		
AGGAAGUGAGGAUAUGCAUCAUAUAGUGGACGCUAUAGAAUGUAGAAGGCACAUGAGGAUCACCCAUGUUUAAA	30.2	29.3		
AAGUAUAAGGGCAUUAAACAUGAGGAUCACCCAUGUACAAUAGAGGAUAUGCAUUUCGGUUUAGAGUAGAAGGUUAGAGAAUAU	27.6	33.7		
UGGUACAUGGGAGGAUAUGGGUUGAUAACAUGAGGAUCACCCAUGUUAAUGCCGAAAGGCAAGAACUAGAAGGCCCAUGUACCU			410	30.2
UGACUGAAGCAAGGAUAUUGUAAAGUUAUCGUACAAGAAGGUGCUGUUUAUGUCUCUUUACAUGAGGAUCACCCAUGUUUUUAU			32.8	24.6
ACUAUACGAGGAUAUACUGACGGGCCUCAGGCAUACAUCAAACAUGAGGAUCACCCAUGUAGAAGGCGUAUACU	79.4	29.2		
UUUAAGUCAGGAUAUCGUUAAUUUAAUUAUUUAUUUUAGUUCGAGAAGGGACAUGAGGAUCACCCAUGUAAUUU	40.5	63.1		
GGUCGUCACAUUAACAUGAGGAUCACCCAUGUCAAAUAACAUGAGGAUAUGCAUCCUAAUUGGAUGCAGAAGGCAUGGACGACC			6.72	5.39
GGUUGGCGAGGAUAUACAUGAGGAUCACCCAUGUGGUCCUGCGGUGGAAUCGCCCUUUGUAGAAGGCGCGGGUC	49.5	44.7		
GCGCUUAUACAGAAGGCCAUAUACAUGAGGAUCACCCAUGUUACAUGGUGGAGGAUAUGUUAUUUAUUACAGGUAGAUGAGCGC			4.71	5.32
AAUUAUUUGUAGAAGGAAGGAGAUUUUGUAUUCUUAGGAUAUACUAUUACAUGAGGAUCACCCAUGUUUGUUGGGUUGCAAUGU	315	323		
UCUCUUCUGUAGAAGGCCCAACUUGUGAAGAUAACGAUACUAUAGAAGUAGGGAGGAUAUACAUGAGGAUCACCCAUGUAGGAA	8.09	15.8		
CAGGUAGACUGAGGAUAUACACAAAACAGCUAGUCUAUCUAGCUGAUCACAUGAGGAUCACCCAUGUAGAAGGCAGUCUGCCUG	19.2	55.2		
ACGAGUAAAGCAGGAUAUCUAUUGUCUCUGUAACAUGAGGAUCACCCAUGUAGAGAAGGGCUUAGUCAUACACUUCGAAGUUGC	9.78	9.77		
GUUUUCGCAGGAUAUUAGAGUUUUUACAUGAGGAUCACCCAUGUUAAUUGGGUUAAUGUCUAAGAAGGGCGAUGUA	67.6	101		
AAUGGCUGAGGAUAUACACUCACGUCUAAAAGGUUCAAAUGACAUGAGGAUCACCCAUGUAGAAGGCAGCCCGA		50.2		
ACAUGAGGAUCACCCAUGUGAUGAUCUCCCAUGUUAUAUUUCAGAAGGCUCGCGUGUUUGAUGAGAGAGGAUAUGGAAUAUACG	325	272		
AGGAGGAAUGUAGGAUAUAUAUAUAUAUAUAGGCAAAGCGUAUAUAUAUAUAUAGAAGGACAUGAGGAUCACCCAUGUUUCCCU	9.27	8.99		
CUUUUGUGAGGAUAUUCGUAGUAGGUAAAUAAAACUAUUACGGAGAAGGCACAUGAGGAUCACCCAUGUUCCUU	18.1	54.2		
AUACUCAUGUAAGGAUAUGCAGCCGUUUCGGCUGCAGAAGGUACUAUAAUACAUGAGGAUCACCCAUGUCUCUCGCAUUGCGGG			400	101
GGUGAAUGAACAUGAGGAUCACCCAUGUACAGGAAACUGAAUGAGGAUAUCCAUAGCAAAGCUAUGGAGAAGGCAUGGGUCACC			302	99.8
AUAAGCUCGUCAGGAUAUGCGACACUGUGUCAGCAGUGUGGUAUGAUCACAUGAGGAUCACCCAUGUAGAAGGGACGAGCUUAU	6.34	14.3		
CCAACGUACAAUUUAGAUCUACAUGAGGAUCACCCAUGUACGGAGGAUAUCAGCUCGAAUAGAGCUGAGAAGGCCGAAUUAAUU			371	89.4
UAAGAUUAUGUAGGAUAUGGUUAUCUAUGUCUAGUUACUAGACAUAGAUAACCAGAAGGACAUGAGGAUCACCCAUGUUGAACG	7.73	16.9		

— the EternaBench riboswitch data
